pIC50: −log10 of the molar value. Values after ≈ are worked out from the molar mass of the structure shown. Active and inactive are the calls of the source. No cut-off for these calls is given here.
Tests used:
[1] = Toxicity against human erythrocytes assessed as hemolytic rate after 1 hr by haemolytic assay; format: cell-based, Erythrocyte; settings: read-out: Activity
Method in brief: (§1)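 Erythrocytes from blood banks suspended as a 2% saline suspension. Incubated 1 h with compound (50–0.419 µg/mL). Triton X (5 mg/mL) used as positive control. Absorbance read at 450 nm. ANOVA with Tukey test, p < 0.05.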

[2] = tested on: Radical scavenging activity; assay: Antioxidant activity assessed as DPPH radical scavenging activity after 30 mins; format: functional
Method in brief: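 Compound (500–0.48 µg/mL) mixed with DPPH, held 30 min at 25 °C in the dark, absorbance read at 517 nm. AA% = 100 − [(ABS_T − ABS_B)×100/ABS_C], with a compound + ethanol blank and a DPPH + ethanol negative control.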

[3] = Toxicity against human erythrocytes assessed as disruption of cell membrane after 1 hr by haemolytic assay; format: cell-based, Erythrocyte; method in brief: as §1
[4] = tested on: Erythrocyte; assay: Antioxidant activity against H2O2-induced oxidative stress in human erythrocyte membrane at 12.5 to 100 uM treated for 30 mins prior to H2O2 challenge measured after 3 hrs; format: functional, cell membranes
Method in brief: (§2)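 Erythrocytes from blood-bank samples, washed in saline phosphate with 1 mM NaN3 at 4 °C, plasma and white cells removed. Preincubated with compound 30 min at 37 °C, then brought to 2% haematocrit in PBS. Stress induced by H2O2 (300 μM), 3 h at 37 °C. Absorbance read at 540 nm. Mean ± S.D. of three experiments in duplicate.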

[5] = Acute toxicity in po dosed Swiss mouse administered as single dose measured for 14 days after drug exposure; format: organism-based; settings: in vivo
Method in brief: (§3)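 Female Swiss mice (eight weeks old, specific pathogen-free, kept at 22 °C with food and water ad libitum, acclimatised five days) were tested under OECD Test Guideline 423. Each received a single dose by oral gavage, n = 3. The starting dose came from the ICCVAM prediction model using 3T3 neutral red uptake IC50. Animals were observed individually during the first 30 min and periodically over 24 h, especially the first 4 h, then daily for 14 days.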

[6] = tested on: Mus musculus; assay: Acute toxicity in Swiss mouse assessed as animal's death at 2000 mg/kg, po administered as single dose measured during 14 days after drug exposure; format: organism-based; design: dose 2000 mg/kg, route oral; settings: in vivo, 336 h; method in brief: as §3
[7] = Genotoxicity in human T lymphocytes assessed as proportion of cells without DNA damage at 50 uM after 1 hr by comet assay (reference value: 90%); format: toxicity, cell-based; settings: t-cell
[8] = tested on: Mus musculus; assay: Acute toxicity in Swiss mouse assessed as agitation at 2000 mg/kg, po administered as single dose measured during 14 days after drug exposure; format: organism-based; design: dose 2000 mg/kg, route oral; settings: in vivo, 336 h; method in brief: as §3
[9] = Myelosuppressive activity against Swiss mouse CFU-GM cells assessed as inhibition of cell growth and differentiation after 7 days; format: cell-based; settings: 168 h
Method in brief: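 Swiss mouse bone marrow cells (1×10^5) in agar with 2× DMEM, mouse GM-CSF and bovine serum. Ethanolic compound solutions (534–4.17 μM) added, medium-only negative control. Incubated seven days, then CFU-GM colonies counted under 32× magnification. ANOVA.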

[10] = Genotoxicity in human T lymphocytes assessed as proportion of cells without DNA damage at 25 uM after 1 hr by comet assay (reference value: 90%); format: toxicity, cell-based; settings: t-cell
[11] = tested on: Mus musculus; assay: Acute toxicity in Swiss mouse assessed as depression at 2000 mg/kg, po administered as single dose measured during 14 days after drug exposure; format: organism-based; design: dose 2000 mg/kg, route oral; settings: in vivo, 336 h; method in brief: as §3
[12] = Genotoxicity in human T lymphocytes assessed as proportion of cells without DNA damage at 100 uM after 1 hr by comet assay (reference value: 90%); format: toxicity, cell-based; settings: t-cell
[13] = Genotoxicity in human T lymphocytes assessed as proportion of cells with DNA damage at 25 uM after 1 hr by comet assay (reference value: 10%); format: toxicity, cell-based; settings: t-cell
[14] = Genotoxicity in human T lymphocytes assessed as proportion of cells with DNA damage at 100 uM after 1 hr by comet assay (reference value: 10%); format: toxicity, cell-based; settings: t-cell
[15] = Genotoxicity in human T lymphocytes assessed as proportion of cells with DNA damage at 50 uM after 1 hr by comet assay (reference value: 10%); format: toxicity, cell-based; settings: t-cell
[16] = Toxicity against human erythrocytes assessed as hemolytic potential after 1 hr by haemolytic assay; format: cell-based, Erythrocyte; settings: read-out: Activity; method in brief: as §1
[17] = Pro-oxidant activity in H2O2-stimulated human erythrocyte membrane assessed as increase in hemolysis at >35 uM treated for 30 mins prior to H2O2 challenge measured after 3 hrs; format: ADME, cell-based; method in brief: as §2

With `CC(C)=CCC/C(C)=C/CNc1ccccc1` the hemolysis at 1 h [1] was < 5%, the Activity [2] was “Active” and the IC50 at 1 hr [3] was < 0.419 µg/mL. For the same molecule, the Activity [4] was “Active”.

For `CC(C)=CCC/C(C)=C/CN(c1ccc(O)cc1)S(C)(=O)=O`, the hemolysis at 1 h [1] was < 5%, the IC50 at 1 hr [3] was < 0.419 µg/mL and the Activity [4] was “Active”.

With `CC(C)=CCC/C(C)=C/CNc1ccc2c(c1)OCO2` the hemolysis at 1 h [1] was < 5%, the Activity [2] was “Active” and the IC50 at 1 hr [3] was 18.3 µg/mL (≈ 67.1 µM). The Activity [4] was “Active”.

In the case of `CC(C)=CCC/C(C)=C/CNc1ccc(O)cc1`, the LD50 at 336 h [5] was > 2000 mg/kg, the Activity [6] was “Non-toxic” and the Activity [7] was 72%. The Activity [8] was “Toxic”, the pIC50 [9] was 3.34 and the Activity [10] was 78%. For the same molecule, the Activity [11] was “Toxic”, the Activity [12] was 70% and the Activity [13] was 22%. The Activity [14] was 30%, the hemolysis at 1 h [1] was < 5% and the Activity [15] was 28%. The Activity [2] was “Active”, the IC50 at 1 hr [3] was < 0.419 µg/mL and the Activity [4] was “Active”.

For `CC(C)=CCC/C(C)=C/CNc1cc(C)nn1C`, the hemolysis at 1 h [16] was 75%, the hemolysis at 1 h [1] was > 5% and the Activity [17] was “Toxic”. The Activity [2] was “Active” and the IC50 at 1 hr [3] was 1.76 µg/mL (≈ 7.11 µM).
